Most compounds without a hit are left out; they make up all but 2.1% or so of the library.
APJ antagonist: antagonists of human APJ apelin receptor. P35414. CHO-K1 APJ beta-arrestin complementation, luminescence. inhibition, % at 20 µM. 0.32% of 330,000 active;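 active means inhibition above about 40% at 20 µM, limit read from the data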;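 further: cells challenged with 10 nM apelin-13 agonist together with compound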
m5-HT2A agonist: mouse HTR2A agonism via beta-arrestin recruitment. CHO-K1 mHTR2A beta-arrestin complementation, luminescence; percent of 30 µM serotonin response. P35363. activation, % at 7.6 µM. 0.66% of 360,000 active. AID 624169;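 active means activation above a run cutoff, the mean activation of all tested compounds plus 3 SD, cut at about 14% in these data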
APJ agonist: activates the human apelin receptor APJ | P35414 | 0.11% of 330,000 active | CHO-K1 APJ PathHunter beta-arrestin, luminescence; 0% DMSO wells, 100% apelin | activation, % at 20 µM;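 active means activation more than six SD over the plate average, tested at 20 µM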
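Incubation: overnight seeding, 90 min compound at 25 °C, 1 h detection; test system: PathHunter CHO-K1 APJ (AGTRL-1) beta-arrestin reporter cells; amount: 1000 cells/well; doses: one dose, 20 µM compound, 1% DMSO; measured by: beta-gal luminescence; measure: agonist-driven arrestin binding to APJ; benchmarks: negative DMSO alone, positive Apelin-13 at 10 nM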
CXCR6 inh: blocks human CXCR6 beta-arrestin recruitment; CHO-K1 PathHunter CXCR6 beta-arrestin, luminescence; inhibition, % at 20 µM; 0.36% of 360,000 active; AID 602244; in the data active means inhibition above about 34%, passing the limit was not always enough;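 further: antagonist mode with CXCL16 agonist at 10 nM final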
Target sequence (O00574 whole entry, looked up): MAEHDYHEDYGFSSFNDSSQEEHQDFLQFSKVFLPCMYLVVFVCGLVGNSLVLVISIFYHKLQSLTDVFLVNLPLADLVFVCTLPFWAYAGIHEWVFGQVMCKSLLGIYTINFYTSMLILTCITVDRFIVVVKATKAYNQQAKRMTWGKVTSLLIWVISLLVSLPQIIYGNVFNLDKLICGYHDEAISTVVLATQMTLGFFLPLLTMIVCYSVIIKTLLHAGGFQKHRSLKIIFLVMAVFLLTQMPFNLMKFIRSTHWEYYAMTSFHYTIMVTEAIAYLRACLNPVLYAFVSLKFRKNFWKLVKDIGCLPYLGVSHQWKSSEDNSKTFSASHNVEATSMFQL
CCR6 antagonist: CCR6 (human) receptor antagonism; P51684; CHO-K1 CCR6 PathHunter beta-arrestin, luminescence, CCL20-stimulated; inhibition, % at 20 µM; 0.49% of 340,000 active; AID 493098;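 active means compounds whose inhibition of the agonist-driven luminescence signal at 20 µM reaches about 50%, limit read from the data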;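 further: cells stimulated with CCL20 at 14 nM final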
EBI2 antag: antagonists of human EBI2 receptor; P32249; EBI2 beta-arrestin recruitment, luminescence, 7a,25-OHC stimulated; inhibition, % at 5 µM; 0.81% of 360,000 active; in the data active means inhibition above about 38%;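 further: enzyme fragment complementation signal reports receptor beta-arrestin coupling in cells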
Target sequence (P32249 whole entry, looked up, the tested form may be a part): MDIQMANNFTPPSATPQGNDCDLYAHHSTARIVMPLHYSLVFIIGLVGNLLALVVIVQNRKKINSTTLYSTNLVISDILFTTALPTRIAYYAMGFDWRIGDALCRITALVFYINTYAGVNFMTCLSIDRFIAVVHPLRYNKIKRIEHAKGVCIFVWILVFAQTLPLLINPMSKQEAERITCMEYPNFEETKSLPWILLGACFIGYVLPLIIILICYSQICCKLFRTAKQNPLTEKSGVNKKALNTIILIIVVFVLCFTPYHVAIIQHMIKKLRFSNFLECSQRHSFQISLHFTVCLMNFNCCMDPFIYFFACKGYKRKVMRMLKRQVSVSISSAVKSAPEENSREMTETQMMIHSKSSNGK
OPRM1 ag: activates human mu opioid receptor in HTR2A counterscreen; shares compounds with m5-HT2A agonist; U2OS OPRM1 beta-arrestin PathHunter, luminescence; DMSO 0%, DAMGO 9.3 µM 100%; activation, % at 9.3 µM; 5.3% of 2,300 active;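 active means mean activation above the mean of DMSO-only wells plus 3 SD, cut at about 0.5% in these data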
m5-HT2A ag conf: mouse HTR2A agonism confirmed; shares compounds with m5-HT2A agonist; CHO-K1 PathHunter beta-arrestin recruitment, luminescence; DMSO 0%, 30 µM serotonin 100%; activation, % at 7.6 µM; 19% of 2,300 active;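 active means mean activation across triplicates above the hit threshold derived in the original primary screen, cut at about 15% in these data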
Of the large screens only hits and unclear results are named; the others gave an inactive call (follow-up assays come after a bar, where shown).

O=C(O)c1ccc(S(=O)(=O)N2CCC3(CC2)CC(=O)c2ccccc2O3)cc1	m5-HT2A agonist 19 | OPRM1 ag inactive | m5-HT2A ag conf inactive
COc1ccccc1CNC(=O)C1CCC1	m5-HT2A agonist 15 | OPRM1 ag inactive | m5-HT2A ag conf inactive
O=C(COC(=O)/C=C/c1ccc(C(F)(F)F)cc1)NCC1CCCCC1	m5-HT2A agonist 25 | OPRM1 ag inactive | m5-HT2A ag conf inactive
O=C(c1cccs1)N1C[C@@H](O)[C@H](n2cc(-c3ccc(F)cc3)nn2)C[C@@H]1c1ccc(Cl)cc1	none (no result: APJ antagonist, APJ agonist, CCR6 antagonist)
O=C(O)c1ccccc1OCc1nc2ccccc2s1	none
COc1cc(/C=C2\CCc3ccccc3C2=O)cc(OC)c1OC	m5-HT2A agonist 19 | OPRM1 ag inactive | m5-HT2A ag conf inactive
CCOc1ccc(C2C(C(=O)OC)=CN(C(C)c3ccccc3)C=C2C(=O)OC)cc1 (stereo unspecified)	none
CCOC(=O)N1CCN(C(=O)c2ccc3c(c2)sc2nc(-c4ccc(OC)cc4)cn23)CC1	none
CC1CN(C(=O)c2cc3cc(Cl)ccc3[nH]2)CC(C)O1 (stereo unspecified)	none
O=S(=O)(NC1=NCCCCC1)c1ccc(Cl)cc1Cl	m5-HT2A agonist 14 | OPRM1 ag inactive | m5-HT2A ag conf inactive
CCCS(=O)(=O)NC(=O)C1(C)CCCN(C(=O)c2ccccc2C(F)(F)F)C1 (stereo unspecified)	m5-HT2A agonist 20 (no result: APJ antagonist, APJ agonist, CCR6 antagonist) | OPRM1 ag inactive | m5-HT2A ag conf inactive
Cc1ccc(-c2ccc(CN3C(C)C(=O)N(Cc4cn(Cc5ccco5)nn4)CCS3(=O)=O)cc2)cc1 (stereo unspecified)	m5-HT2A agonist 18 (no result: APJ antagonist, APJ agonist, CCR6 antagonist) | OPRM1 ag inactive | m5-HT2A ag conf inactive
CC(C)c1cc(C(C)C)n2nc(N)nc2n1	none
O=C(Nc1ccccc1Cl)NN1CCCCCC1	none (no result: APJ antagonist, APJ agonist)
c1ccc(CCN=C2CCCc3c2[nH]c2ccccc32)cc1	m5-HT2A agonist 15.3 | OPRM1 ag inactive | m5-HT2A ag conf 28.4
CCn1c2ccccc2c2nnc(SCc3ccccc3)nc21	none
Cc1ccc(S(=O)(=O)N2CCCCC2)cc1NC(=O)COC(=O)c1cccn1C	none
O=C(CCCC(=O)OCC(=O)c1ccc(F)cc1)Nc1cc(C(F)(F)F)ccc1Cl	none
Cc1nc(-c2nc(-c3c(C(=O)NNC(=O)Nc4cccc(Cl)c4)noc3C)cs2)cs1	m5-HT2A agonist 19 | OPRM1 ag inactive | m5-HT2A ag conf 52
O=P(Nc1ccccc1)(Nc1ccccc1)c1ccccc1	m5-HT2A agonist 15 (no result: APJ antagonist, APJ agonist) | OPRM1 ag inactive | m5-HT2A ag conf inactive
COc1cccc(/C=N/NC(=O)CNC(=O)COc2ccccc2)c1O	none
COCCCNC(=O)C[C@@H]1C[C@@]2(C(=O)OC)CCCCC=C2N(Cc2ccc(Cl)cc2Cl)C1=O	none (no result: APJ antagonist, APJ agonist, CCR6 antagonist)
COc1cnc(-c2ccccc2)nc1Oc1ccc(Cl)cc1C	none
COc1ccc(NC(=O)Cc2ccccc2)cn1	none
CCOC(=O)C1CCN(Cc2cnc(NC(=O)OC)s2)CC1	m5-HT2A agonist 16 | OPRM1 ag inactive | m5-HT2A ag conf 23
Cc1ccc(SCCNC(=O)C(C)C)cc1	m5-HT2A agonist 16 | OPRM1 ag inactive | m5-HT2A ag conf inactive
CCCS(=O)(=O)N1CCN(C(=O)c2cccnc2)CC1	none
COCCCNC(=O)c1csc([C@H]2C[C@H](O)[C@@H](CO)O2)n1	m5-HT2A agonist 18.6 (no result: APJ antagonist, APJ agonist, CCR6 antagonist) | OPRM1 ag inactive | m5-HT2A ag conf inactive
COc1ccc(-c2cc3nc(-c4ccccc4)cc(N4CCN(C(=O)c5ccsc5)CC4)n3n2)cc1	none (no result: APJ antagonist, APJ agonist, CCR6 antagonist)
COc1cccc(CN2CC(C(=O)NCCN3CCOCC3)CCC2=O)c1 (stereo unspecified)	none
COC(=O)CNc1c(-c2ccccn2)nc2ccc(Br)cn12	m5-HT2A agonist 19.3 | OPRM1 ag inactive | m5-HT2A ag conf inactive
Cc1ccc(NS(=O)(=O)c2cccc(C(=O)N3CCN(C(=O)c4ccco4)CC3)c2)cc1	none
Cc1cc(OCC(=O)NNC(=S)NC(=O)c2cccs2)ccc1Cl	none
CCc1nn(CC(=O)NCCc2ccc(S(N)(=O)=O)cc2)c(=O)c2cc3sccc3n12	m5-HT2A agonist 27 | OPRM1 ag inactive | m5-HT2A ag conf inactive
CCn1c(CNC(=O)c2cc(OC)c(OC)c(OC)c2)cc2ccccc21	none
CCOc1ccccc1C=C1CCc2ccccc2C1=O	m5-HT2A agonist 30 (no result: APJ antagonist, APJ agonist, CCR6 antagonist) | OPRM1 ag inactive | m5-HT2A ag conf inactive
CC(Oc1ccc(C(C)(C)C)cc1)C(=O)NC1CC(C)(C)NC(C)(C)C1 (stereo unspecified)	none
Brc1ccc(-c2ncc3ccccn23)cc1	none
COc1ccccc1NC(=O)COC(=O)Cc1c[nH]c2ccccc12	m5-HT2A agonist 15 | OPRM1 ag inactive | m5-HT2A ag conf inactive
CCNC1=C(Cl)C(=O)c2ccccc2C1=O	none
COc1ccc(-c2cc3nc(-c4ccccc4)cc(N4CCN(C(=O)c5ccccc5)CC4)n3n2)cc1	none (no result: APJ antagonist, APJ agonist, CCR6 antagonist)
COc1ccc(NC(=S)N2CCC(c3nc4ccccc4o3)CC2)c(OC)c1	none
O=C1c2cccc([N+](=O)[O-])c2C(=O)N1C1CCCCC1	none
O=C(c1ccc(F)cc1F)N1CCN(c2ncccn2)CC1	none
Cc1ccc(NC(=O)CCn2cnc3ccccc3c2=O)cc1	none
COc1cc2cc(C(c3nnnn3C3CCCC3)N3CCCCC3)c(=O)[nH]c2cc1OC (stereo unspecified)	none
CCN(Cc1ccncc1)C(=O)c1ccc2c(c1)S(=O)(=O)c1ccccc1C2=O	none
O=C(CCN1C(=O)c2ccccc2C1=O)C1=NN[C@@H]2C(=O)N(c3ccc4c(c3)OCCO4)C(=O)[C@H]12	none
Nc1ccc(-c2nc3ccccc3o2)cc1	none
O=C(COc1ccccc1)NCc1n[nH]c(=S)n1-c1ccccc1	m5-HT2A agonist 16 | OPRM1 ag inactive | m5-HT2A ag conf inactive
Cc1ccc(C)c(CN2CCN(c3ncccn3)CC2)c1	m5-HT2A agonist 17 | OPRM1 ag inactive | m5-HT2A ag conf 62
O=[N+]([O-])c1ccc(Oc2cccc(Br)c2)c2ccncc12	none
COc1cc2c(cc1OC)CN(C(=O)C(C)(C)C)CC2	m5-HT2A agonist 17 | OPRM1 ag inactive | m5-HT2A ag conf inactive
COc1ccc(C)c2sc(N(CCCN(C)C)C(=O)c3ccc4c(c3)OCCO4)nc12	m5-HT2A agonist 21 | OPRM1 ag inactive | m5-HT2A ag conf inactive

Screening data deposited in PubChem BioAssay by several laboratories.
